Hits are enriched below; roughly 2.5% of the tested compounds scored in any of these assays.
DNMT1 block – human DNMT1 methyltransferase inhibitors, primary screen, biochemical, molecular beacon, fluorescence, HinP1I cleavage, uHTS; AID 588458, 2011; DNA (cytosine-5)-methyltransferase 1 (Homo sapiens), P26358; inhibition (reported as % activation of signal), % at 10 µM; actives 0.83% (n = 360,000); in the data active = inhibition above about 50%
DSG3 Ab inh – inhibitors of pemphigus antibody binding to DSG3, primary screen, biochemical, bead-based, flow cytometry, scFv-GFP | DSG3-coupled beads, scFv-anti-DSG3-GFP binding; active compounds read low | actives 0.48% (n = 310,000) | binding (percent of control), % at 10 µM;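 active = binding more than 3 SD below its plate's average and above zero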;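 note: hits lower antibody fragment binding to DSG3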
UHRF1 MBD2 ctr – UHRF1 methylated DNA binding inhibitors, primary screen, counter-screen for MBD2 inhibitor project, biochemical, TR-FRET, human UHRF1, single concentration | E3 ubiquitin-protein ligase UHRF1 (Homo sapiens), Q96T88 | UHRF1 binding to methylated oligo | inhibition, % at 4.4 µM | actives 0.75% (n = 370,000); in the data active = inhibition above about 21%;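 note: UHRF1 SRA domain binding a hemimethylated CpG hairpin DNA probe; 0% = median of test compound wells and 100% = reference inhibitor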
Target sequence (Q96T88 whole entry, looked up, the tested form may be a part): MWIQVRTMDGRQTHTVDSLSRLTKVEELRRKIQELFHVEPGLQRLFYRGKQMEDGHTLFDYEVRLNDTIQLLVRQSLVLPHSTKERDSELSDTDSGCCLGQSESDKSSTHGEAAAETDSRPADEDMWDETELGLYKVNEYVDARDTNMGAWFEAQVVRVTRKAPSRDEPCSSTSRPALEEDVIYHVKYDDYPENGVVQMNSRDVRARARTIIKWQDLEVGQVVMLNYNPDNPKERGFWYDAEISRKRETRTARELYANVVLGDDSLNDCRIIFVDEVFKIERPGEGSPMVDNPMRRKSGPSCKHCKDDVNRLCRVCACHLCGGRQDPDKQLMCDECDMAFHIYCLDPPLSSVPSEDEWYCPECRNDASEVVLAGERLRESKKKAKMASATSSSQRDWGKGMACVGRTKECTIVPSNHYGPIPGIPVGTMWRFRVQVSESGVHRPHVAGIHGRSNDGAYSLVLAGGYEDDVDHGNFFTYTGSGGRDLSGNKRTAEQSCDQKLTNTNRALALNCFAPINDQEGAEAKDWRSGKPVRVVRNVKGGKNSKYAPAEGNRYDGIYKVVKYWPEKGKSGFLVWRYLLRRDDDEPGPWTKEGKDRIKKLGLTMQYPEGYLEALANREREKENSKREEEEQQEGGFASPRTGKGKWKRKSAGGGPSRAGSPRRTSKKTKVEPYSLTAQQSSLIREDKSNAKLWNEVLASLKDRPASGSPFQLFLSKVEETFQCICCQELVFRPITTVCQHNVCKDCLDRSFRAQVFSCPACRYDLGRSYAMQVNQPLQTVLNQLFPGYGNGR
NS3 helicase inh – inhibitors of HCV NS3 helicase, primary screen, biochemical, Cy5 molecular beacon fluorescence; Hepatitis C virus NS3 helicase; NS3 helicase DNA unwinding; inhibition, % at 10.9 µM; actives 0.56% (n = 290,000); AID 1800, 2009;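 active = inhibition above the mean of all tested compounds plus 3 SD, set per campaign, cut at about 35% in these data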;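 note: 0% = DMSO wells and 100% = thioflavine S control wells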
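assay system = NS3 helicase fragment of HCV | buffer or medium = MOPS pH 6.5, MgCl2, DTT, Tween20, BSA | timing = 60 min unwinding reaction at 25 °C after ATP addition | signal = Cy5 beacon fluorescence read at start and 1 h | read-out basis = % inhibition of unwinding | control set = low DMSO, high thioflavine S at 110 µM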
MBD2 DNA inh – inhibitors of MBD2 binding to methylated DNA, primary screen, biochemical, TR-FRET, DNA-binding domain, human; actives 0.31% (n = 370,000); inhibition, % at 4.4 µM; Methyl-CpG-binding domain protein 2 (Homo sapiens), Q9UBB5; MBD2 binding to methylated oligonucleotide; in the data active = inhibition above about 13%
SUMO1-SIM PPI – modulators of SUMO1 protein-protein interactions, primary screen, biochemical, uHTS. Small ubiquitin-related modifier 1 (Homo sapiens), P63165. SUMO1 binding to a labelled peptide, TR-FRET, 1 h. inhibition, % at 20 µM. actives 0.33% (n = 360,000)
NS3 hel confirm – HCV NS3 helicase inhibitors, retest, confirmation, biochemical, Cy5 molecular beacon fluorescence, triplicate; shares compounds with NS3 helicase inh; actives 31% (n = 1,600); NS3 helicase DNA unwinding; AID 1943, 2009; inhibition, % at 10.9 µM;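 active = inhibition above the mean of all tested compounds plus 3 SD, cutoff set per campaign, cut at about 36% in these data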
DNA FID counter – compounds displacing fluorescent DNA intercalator, artefact control for HCV NS3 helicase inhibitor project, biochemical, FID fluorescence, triplicate; shares compounds with NS3 helicase inh; DNA fluorescent intercalator displacement; inhibition, % at 7.9 µM; actives 4% (n = 1,600);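 note: 0% = vehicle and 100% = reference compound; higher means more displacement of ethidium bromide from the DNA hairpin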
DNA FID DR – compounds displacing fluorescent intercalator from DNA, dose response, counter-screen for HCV NS3 helicase inhibitor project, biochemical, fluorescence | shares compounds with NS3 helicase inh | fluorescent intercalator displacement from DNA | IC50, µM | 120 tested, under 10 active | AID 2172, 2009; call rule not given here
* marks the source's active call; other numbers are inactive results; x = no result shown. Cut-off read from the data, not from the text of the source, unless noted: active = inhibition above about 37%; inactive = the rest.

SMILES	DNMT1 block	DSG3 Ab inh	UHRF1 MBD2 ctr	NS3 helicase inh	MBD2 DNA inh	SUMO1-SIM PPI	NS3 hel confirm	DNA FID counter	others
CCOc1ccccc1CN1CCN(Cc2nc3ccccc3s2)CC1CCO (stereo not drawn)	2	89	-2	-2	-3	3	x	x
CCOc1cccc(C(=O)Nc2cccc(-c3nnc(-c4ccccc4)o3)c2)c1	-1	108	2	2	-2	-1	x	x
C/C(=N\NC(=S)NCCc1ccccc1)c1ccc(O)cc1O	-6	102	0	50*	0	1	12	12
COC(=O)c1ccc(-n2c(C)cc(/C=N/Nc3nc(C)cc(=O)[nH]3)c2C)cc1	-16	106	-3	38*	-5	-7	0	-26
C/C=C/C(O)c1ccc2ccccc2c1 (stereo not drawn)	x	x	x	41*	x	x	0	4
O=C(Cc1ccc2c(c1)CCCC2)Nc1ccccc1Br	-10	98	2	-3	-1	0	x	x
CCOc1ccc(C(=O)N2CCN(c3cnn(-c4ccccc4)c(=O)c3Cl)CC2)cc1	2	99	-1	40*	-2	15	-4	-53
Cc1ccc(CNC(=O)CS(=O)(=O)Cc2nc(-c3ccc(C)cc3)oc2C)cc1	-2	99	0	41*	3	-2	-6	-17
Cc1ccccc1OCCC(=O)OCC(=O)NC(=O)c1ccccc1	1	98	2	x	4	6	x	x
COc1cccc(NC(=S)NC2CC3CCCC(C2)N3CC(C)C)c1 (stereo not drawn)	0	105	1	-4	-3	1	x	x
C=CCNC(=O)C12CCC(C)(C(=O)C1Br)C2(C)C (stereo not drawn)	1	105	-3	5	-3	-3	x	x
CCc1ccc(C2CC(=O)N3CN(c4ccccc4)CSC3=C2C#N)cc1 (stereo not drawn)	14	85	1	44*	-1	-2	34	-13
O=C(N/N=C/C=C/c1ccc2c(c1)OCO2)c1ccc([N+](=O)[O-])cc1	11	88	-2	-1	-2	-14	x	x
CCCCCCCCCCCCN1C/C(=C\C(=O)OCC)c2ccccc2S1(=O)=O	3	111	-3	80*	2	5	10	-22
Cc1cc(-c2csc(NC(=O)c3ccc(S(=O)(=O)N(C)C)cc3)n2)c(C)n1-c1ccccc1	-19	84	-6	66*	1	-2	34	28
Oc1ccc(-c2csc(Nc3cccc4ccccc34)n2)cc1O	18	95	-1	42*	0	17	-21	12
O=C(c1cccs1)N1CCN(C(=O)c2cn(-c3ccccc3)nc2-c2ccccc2)CC1	-4	94	-1	x	-1	6	x	x
COc1ccccc1N1CCN(C(=O)C(=O)c2cn(CC(=O)N3CCCC3)c3ccccc23)CC1	-1	112	-2	1	-3	-7	x	x
C=CCN1C(=O)C(Cc2ccc(F)cc2)S/C1=N/N=C/c1cccs1 (stereo not drawn)	-4	103	1	-4	1	-4	x	x
CSc1nc2c(c(=O)[nH]1)C(c1ccc(Br)cc1)CC(=O)N2 (stereo not drawn)	0	96	1	-3	-5	3	x	x
OC(CNC1Cc2ccccc2C1)COc1ccc(F)cc1 (stereo not drawn)	-9	114	2	37*	-5	-5	0	27
CC(=O)OCC1=C(C(=O)O)N2C(=O)C(NC(=O)c3ccc(COc4c(C)cccc4Cl)o3)C2SC1 (stereo not drawn)	17	103	9	38*	13	12	46*	-16
O=C(CC1SC(=O)N(c2ccccc2)C1=O)Nc1ccccc1 (stereo not drawn)	2	103	-11	38*	-4	-3	-22	12
COC(=O)[C@]12CCCCC=C1N(Cc1ccc(Cl)cc1Cl)C(=O)[C@H](CC(=O)NCCCN1CCCC1=O)C2	x	x	2	x	5	0	x	x
O=C(CN1CCOc2ccccc21)NC1CCCCCCC1	-2	107	-3	62*	-6	2	-16	-27
SMILES	DNMT1 block	DSG3 Ab inh	UHRF1 MBD2 ctr	NS3 helicase inh	MBD2 DNA inh	SUMO1-SIM PPI	NS3 hel confirm	DNA FID counter	others
Cc1c(C(=O)O)sc2nc(/C=C/c3cccc(F)c3)[nH]c(=O)c12	4	104	-2	63*	-5	-8	-12	11
O=C1Cc2ccccc2C(=O)N1c1cccc(Cl)c1	-9	89	-1	37*	-3	4	-19	19
Cc1ccc(S(=O)(=O)NC(=O)c2cc(C)n(C3CC3)c2C)cc1	0	102	0	38*	0	3	-18	-7
COC(=O)NNC(=O)COc1ccc2ccccc2c1Br	-3	98	1	18	-2	-10	x	x
C#CCOCCOCCOCCNc1nc(N2CCN(C(=O)CCCCCCCCCCNC(=O)Cn3cc(C[C@@H](C)O)nn3)CC2)nc(N2CCN(C(=O)CCCCCCCCCCNC(=O)[C@H](CO)n3cc(CCCSC)nn3)CC2)n1	-38	110	-1	x	2	10	x	x
COc1ccc(C2=NN(C(=O)CCC(=O)O)C(c3ccc(Br)cc3)C2)cc1 (stereo not drawn)	1	102	-1	38*	2	-4	6	-23
Cc1cc(/C=C2\C(=N)N3N=C(C(C)C)SC3=NC2=O)c(C)n1-c1ccccc1	0	97	4	51*	1	-6	-1	2
CCCCn1nnc(NC(=S)NC(=O)c2ccc(-c3cccc(Cl)c3Cl)o2)n1	50	x	x	19	x	9	x	x
COC(=O)c1cc(NC(=O)CC2Oc3ccccc3NC2=O)cc(C(=O)OC)c1 (stereo not drawn)	2	120	0	13	1	3	x	x
O=C(N/N=C/c1cc([N+](=O)[O-])ccc1O)c1cccc2ccccc12	-4	x	-1	40*	-3	-9	-25	3
